Values after ≈ are worked out from the molar mass of the structure shown.
Tests used:
[1] = system: Staphylococcus aureus; assay: In vitro antibacterial activity against clinical isolates of Staphylococcus aureus 18773 (gram-positive) by agar dilution assay.; type: functional
How it was run: (§1)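 Agar dilution on Isosensitest agar; compound incorporated by twofold serial dilution. Overnight broth cultures delivered by multipoint inoculator at 10⁵ CFU per point. Plates read after 18 h at 37 °C. MIC taken as the lowest concentration giving complete growth inhibition.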

[2] = Half life period was determined for the compound at 400 mg/kg concentration, oral route in human; type: ADME, organism-based; design: dose 400 mg/kg, route oral; conditions: in vivo
How it was run: (§2)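 Four healthy volunteers of both sexes took oral capsules (100 mg units) at three dose levels. Venous blood drawn into heparinized tubes and plasma obtained by low-speed centrifugation. Urine collected. Unchanged drug in plasma and urine determined by C-18 HPLC after CHCl₃ extraction, with UV detection at 245 nm.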

[3] = Time taken for peak plasma concentration at a dose of 200 mg/kg, oral route in human; type: ADME, organism-based; design: dose 200 mg/kg, route oral; how it was run: as §2
[4] = system: Homo sapiens; assay: Urinary clearance was determined at 100 mg/kg oral dosage in human; type: ADME, organism-based, Urine; design: dose 100 mg/kg, route oral; conditions: in vivo; how it was run: as §2
[5] = Ratio of tissue (kidney) levels to plasma levels after 1 hr of treatment; type: ADME
How it was run: (§3)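 Male Wistar rats received 50 mg/kg po and were killed at 1 and 15 h. Tissue homogenates and plasma extracted with CHCl₃ after adding internal standard and pH 6.2 citrate buffer. Drug quantified by C-18 HPLC with UV at 245 nm. Tissue level divided by plasma level.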

[6] = Time taken for peak plasma concentration at a dose of 20 mg/kg, oral route in dog(beagle) suspended in carboxymethyl cellulose (CMC); type: ADME, organism-based, Canis lupus familiaris; design: dose 20 mg/kg, route oral
How it was run: (§4)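 Four male beagle dogs or two Macaca fascicularis monkeys dosed orally, suspended in carboxymethyl cellulose. Venous blood collected into heparinized tubes and plasma separated by low-speed centrifugation. Urine gathered in metabolic cages. Unchanged drug measured by C-18 HPLC (extraction, UV 245 nm).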

[7] = Half life period was determined for the compound at 10 mg/kg concentration, intraperitoneal route; conditions: in vivo, ip
[8] = system: Enterobacter cloacae; assay: In vitro antibacterial activity against clinical isolates of Enterobacter cloacae 041 (gram negative) by agar dilution assay.; type: functional; how it was run: as §1
[9] = system: Klebsiella pneumoniae; assay: In vitro antibacterial activity against clinical isolates of Klebsiella pneumoniae-4 (gram negative) by agar dilution assay.; type: functional; how it was run: as §1
[10] = in vivo; conditions: heart, po, 50 mg/kg
[11] = Ratio of tissue (liver) levels to plasma levels after 15 hr of treatment; type: ADME; how it was run: as §3
[12] = Tissue levels determined 1 hr after peroral dose of 50 mg/kg in kidney; conditions: po
[13] = Half life period was determined for the compound at 20 mg/kg concentration, oral route in monkey (Macaca fascicularis); type: ADME, organism-based; design: dose 20 mg/kg, route oral; conditions: cynomolgus monkey, in vivo; how it was run: as §4
[14] = Time taken for peak plasma concentration at a dose of 20 mg/kg, oral route in monkey (Macaca fascicularis) suspended in carboxymethyl cellulose (CMC); type: ADME, organism-based; design: dose 20 mg/kg, route oral; conditions: cynomolgus monkey; how it was run: as §4
[15] = in vivo; conditions: po, 25 mg/kg
[16] = in vivo; conditions: kidney, po, 50 mg/kg
[17] = Half life period was determined for the compound at 20 mg/kg concentration, oral route in dog(beagle); type: ADME, organism-based, Canis lupus familiaris; design: dose 20 mg/kg, route oral; conditions: in vivo; how it was run: as §4
[18] = Urinary clearance was determined in rat at 10 mg/kg intraperitoneal dosage; type: ADME, organism-based; design: dose 10 mg/kg, route intraperitoneal; conditions: urine, ip, read-out: CL_renal (converted)
How it was run: (§5)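 Fasted male Wistar rats (180–230 g) given the drug ip in carboxymethyl cellulose. Plasma and urine extracted with CHCl₃ from citrate buffer pH 6.2 with internal standard. Analysis by reverse-phase C-18 HPLC, 0.1% AcOH/MeOH gradient, 245 nm UV. Urinary clearance and total clearance derived as pharmacokinetic parameters.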

[19] = Half life period was determined for the compound at 100 mg/kg concentration, oral route in human; type: ADME, organism-based; design: dose 100 mg/kg, route oral; conditions: in vivo; how it was run: as §2
[20] = Peak plasma concentration at a dose of 100 mg/kg, os route in rat suspended in carboxymethyl cellulose (CMC); type: ADME, organism-based; design: dose 100 mg/kg; conditions: po, read-out: Activity
How it was run: (§6)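 Fasted male Wistar rats (180–230 g) dosed orally, suspended in carboxymethyl cellulose. Plasma and urine assayed by HPLC: sample plus internal standard and citrate buffer (0.1 M, pH 6.2), extracted into CHCl₃, dried, redissolved in MeOH. Separation on C-18 with 0.1% AcOH/MeOH gradient, UV detection at 245 nm.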

[21] = Peak plasma concentration at a dose of 25 mg/kg, os route in rat suspended in carboxymethyl cellulose (CMC); type: ADME, organism-based; design: dose 25 mg/kg; conditions: po, read-out: Activity; how it was run: as §6
[22] = Total clearance was determined in rat at 10 mg/kg intraperitoneal dosage; type: ADME, organism-based; design: dose 10 mg/kg, route intraperitoneal; conditions: in vivo, ip, read-out: Clearance (converted); how it was run: as §5
[23] = Peak plasma concentration at a dose of 20 mg/kg, oral route in monkey (Macaca fascicularis) suspended in carboxymethyl cellulose (CMC);Range is between (5.5-6); type: ADME, organism-based; design: dose 20 mg/kg, route oral; conditions: cynomolgus monkey, read-out: Activity; how it was run: as §4
[24] = Urinary excretion for the compound was evaluated as percent dose excreted at 50 mg/kg os dosage; type: ADME, organism-based; design: dose 50 mg/kg; conditions: urine, po; how it was run: as §6
[25] = Time taken for peak plasma concentration at a dose of 100 mg/kg, oral route in human; type: ADME, organism-based; design: dose 100 mg/kg, route oral; how it was run: as §2
[26] = Peak plasma concentration at a dose of 50 mg/kg, os route in rat suspended in carboxymethyl cellulose (CMC); type: ADME, organism-based; design: dose 50 mg/kg; conditions: po, read-out: Activity
How it was run: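 Fasted male Wistar rats (180–230 g), drug suspended in carboxymethyl cellulose, given orally or ip. Plasma (heparinized) and urine from metabolic cages were sampled at various times. The unchanged drug was measured by HPLC after CHCl3 extraction at pH 6.2 with an internal standard, on a C-18 column with an AcOH/MeOH gradient and UV detection at 245 nm. Interassay and intraassay variability was about 10%.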

[27] = Ratio of tissue (liver) levels to plasma levels after 1 hr of treatment; type: ADME; how it was run: as §3
[28] = system: Rattus norvegicus; assay: Volume of distribution at a dose of 10 mg/kg, intraperitoneal route in rat suspended in carboxymethyl cellulose (CMC); type: ADME, organism-based; design: dose 10 mg/kg, route intraperitoneal; conditions: in vivo, ip; how it was run: as §5
[29] = system: Rattus norvegicus; assay: Volume of distribution at a dose of 25 mg/kg, intraperitoneal route in rat suspended in carboxymethyl cellulose (CMC); type: ADME, organism-based; design: dose 25 mg/kg, route intraperitoneal; conditions: in vivo, ip; how it was run: as §5
[30] = system: Morganella morganii; assay: In vitro antibacterial activity against clinical isolates of Proteus morganii 27 (gram negative) by agar dilution assay.; type: functional; how it was run: as §1
[31] = Total clearance was determined in rat at 25 mg/kg intraperitoneal dosage; type: ADME, organism-based; design: dose 25 mg/kg, route intraperitoneal; conditions: in vivo, ip, read-out: Clearance (converted); how it was run: as §5
[32] = Ratio of tissue (heart) levels to plasma levels after 15 hr of treatment; type: ADME; how it was run: as §3
[33] = in vivo; conditions: ip, 25 mg/kg
[34] = Urinary excretion for the compound was evaluated as percent dose excreted at 400 mg/kg oral dosage in human; type: ADME, organism-based; design: dose 400 mg/kg, route oral; conditions: urine; how it was run: as §2
[35] = Peak plasma concentration at a dose of 400 mg/kg, oral route in human; type: ADME, organism-based; design: dose 400 mg/kg, route oral; conditions: read-out: Activity; how it was run: as §2
[36] = Ratio of tissue (heart) levels to plasma levels after 1 hr of treatment; type: ADME; how it was run: as §3
[37] = Ratio of tissue (kidney) levels to plasma levels after 15 hr of treatment; type: ADME; how it was run: as §3
[38] = Tissue levels determined 1 hr after peroral dose of 50 mg/kg in heart; conditions: po
[39] = Urinary excretion for the compound was evaluated as percent dose excreted at 25 mg/kg os dosage; type: ADME, organism-based; design: dose 25 mg/kg; conditions: urine, po; how it was run: as §6
[40] = Half life period was determined for the compound at 200 mg/kg concentration, oral route in human; type: ADME, organism-based; design: dose 200 mg/kg, route oral; conditions: in vivo; how it was run: as §2

CN1CCN(c2c(F)cc3c(=O)c(C(=O)O)cn4c3c2SCC4)CC1 [RUFLOXACIN]
MIC [1]: 0.78 µg/mL (≈ 2.15 µM) | half-life [2]: 32 h | Tmax [3]: 4 h | CL_renal [4]: 0.0933 mL/min/kg | Kp at 1 h [5]: 6 | Tmax [6]: 4 h | half-life [7]: 9.9 h | MIC [8]: < 0.39 µg/mL | MIC [9]: < 0.39 µg/mL | concentration at 15 h [10]: 5000 ng/mL | Kp at 15 h [11]: 3.7 | concentration at 1 h [12]: 61000 ng/mL | half-life [13]: 50 h | Tmax [14]: 2 h | half-life [15]: 8.7 h | concentration at 15 h [16]: 8000 ng/mL | half-life [17]: 12 h | CL renal [18]: 0.75 mL/min/kg | half-life [19]: 30 h | Cmax [20]: 21000 ng/mL | Cmax [21]: 6000 ng/mL | CL/F [22]: 4.22 mL/min/kg | Cmax [23]: 5500 ng/mL | dose excreted [24]: 16.7% | Tmax [25]: 4 h | Cmax [26]: 8000 ng/mL | Kp at 1 h [27]: 8 | Vd [28]: 3 L/kg | Vd [29]: 3 L/kg | MIC [30]: 1.56 µg/mL (≈ 4.29 µM) | CL/F [31]: 4.18 mL/min/kg | Kp at 15 h [32]: 1.7 | half-life [33]: 9.9 h | dose excreted [34]: 33% | Cmax [35]: 2730 ng/mL | Kp at 1 h [36]: 3 | Kp at 15 h [37]: 2.7 | concentration at 1 h [38]: 31000 ng/mL | dose excreted [39]: 24.5% | half-life [40]: 35 h

Source: ChEMBL document CHEMBL1123921, “Quinolonecarboxylic acids. 2. Synthesis and antibacterial evaluation of 7-oxo-2,3-dihydro-7H-pyrido[1,2,3-de][1,4]benzothiazine-6-carboxylic acids” (J Med Chem, 1987)
